According to PMC4596243 (Cancer chemotherapy and pharmacology, 2013):
Where “and” joins values, the source holds several entries; their conditions need not be identical. Identical values can stand only once. Like-named read-outs stand apart in the source and are kept apart here.

How the values were obtained:
[1] = assay type: in vivo, rat; settings: for AUC(0-inf): AUC0–∞
[2] = TMZ administered with TNP-470; murine glioma model; cited from earlier work
[3] = system: U87 glioma; assay: In vivo susceptibility-contrast MRI of tumor vasculature after cediranib; parameters: species or system mice; settings: cediranib once daily
Outline: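 Mice bearing brain U87 tumours imaged at 9.4T on day 12 (2 control, 2 given test compound once daily until sacrifice) or day 21 (3 control, 1 treated). Multi-echo gradient-echo (TR 400 ms) and spin-echo (TR 2000 ms), 16 coronal 1-mm slices, 0.1 mm in-plane, before/after i.v. Feridex 25 mg Fe/kg. Vessel size from (ΔR2*/ΔR2)^3/2; manual tumour ROIs versus mirrored contralateral ROIs, histograms compared.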

[4] = system: recurrent GBM; settings: cited from earlier work
[5] = corrected for recovery, post-cediranib, individual animal
[6] = corrected for recovery, pre-cediranib, individual animal
[7] = post- vs pre-cediranib, tumor ECF, not statistically significant

Question: Which “AUC0–∞” value [1, 5] does the source give for `Cn1nnc2c(C(N)=O)ncn2c1=O` [TMZ, temozolomide] here?
Answer: The value was 3120 ng·h/mL and 4520 ng·h/mL and 3870 ng·h/mL and 3100 ng·h/mL.

Question: What about the Cmax [1, 5] of the same compound?
Answer: The Cmax was 1610 ng/mL and 650 ng/mL and 310 ng/mL and 1290 ng/mL and 640 ng/mL and 690 ng/mL.

Question: And the T1/2 [1, 5]?
Answer: Its T1/2 is 1.5 h and 1.7 h and 3.4 h.

Question: What about the “AUC0–∞” value [1, 6] of the same compound?
Answer: The value was 1730 ng·h/mL and 2380 ng·h/mL and 600 ng·h/mL and 2480 ng·h/mL and 1500 ng·h/mL and 1970 ng·h/mL and 2090 ng·h/mL.

Question: And the Cmax [1, 6]?
Answer: The Cmax was 460 ng/mL and 620 ng/mL and 190 ng/mL and 710 ng/mL and 690 ng/mL and 900 ng/mL and 530 ng/mL.

Question: What about the AUC(0-inf) ([1]; male, athymic, rat, tumor ECF (brain microdialysate), po, 50 mg/kg, corrected for recovery, post-cediranib, mean ± S.D.) of the same compound?
Answer: The AUC(0-inf) was 3720 ± 610 ng·h/mL.

Question: And the AUC(0-inf) ([1]; male, athymic, rat, tumor ECF (brain microdialysate), po, 50 mg/kg, corrected for recovery, pre-cediranib, mean ± S.D.)?
Answer: Its AUC(0-inf) is 1820 ± 640 ng·h/mL.

Question: What about the AUC(0-inf) ([1]; male, athymic, rat, tumor ECF (brain microdialysate), po, 50 mg/kg, raw data, post-cediranib, mean ± S.D.) of the same compound?
Answer: The AUC(0-inf) was 2840 ± 400 ng·h/mL.

Question: And the AUC(0-inf) ([1]; male, athymic, rat, tumor ECF (brain microdialysate), po, 50 mg/kg, raw data, pre-cediranib, mean ± S.D.)?
Answer: Its AUC(0-inf) is 1310 ± 510 ng·h/mL.

Question: What about the Cmax ([1]; male, athymic, rat, tumor ECF (brain microdialysate), po, 50 mg/kg, Cmax, corrected for recovery, post-cediranib, mean ± S.D.) of the same compound?
Answer: The Cmax was 830 ± 450 ng/mL.

Question: What about the Cmax ([1]; male, athymic, rat, tumor ECF (brain microdialysate), po, 50 mg/kg, Cmax, corrected for recovery, pre-cediranib, mean ± S.D.) of the same compound?
Answer: Its Cmax is 590 ± 220 ng/mL.

Question: What about the half-life ([1]; male, athymic, rat, tumor ECF (brain microdialysate), po, 50 mg/kg, T1/2, corrected for recovery, post-cediranib, mean ± S.D.) of the same compound?
Answer: Its half-life is 2 ± 0.9 h.

Question: What about the half-life ([1]; male, athymic, rat, tumor ECF (brain microdialysate), po, 50 mg/kg, T1/2, corrected for recovery, pre-cediranib, mean ± S.D.) of the same compound?
Answer: The half-life was 1.7 ± 0.3 h.

Question: And the half-life ([1]; male, athymic, rat, tumor ECF (brain microdialysate), po, 50 mg/kg, T1/2, raw data, post-cediranib, mean ± S.D.)?
Answer: The half-life was 2 ± 0.9 h.

Question: And the half-life ([1]; male, athymic, rat, tumor ECF (brain microdialysate), po, 50 mg/kg, T1/2, raw data, pre-cediranib, mean ± S.D.)?
Answer: The half-life was 1.7 ± 0.3 h.

Question: And the “increase in ECF-TMZ AUC0-∞ after cediranib administration” value [1, 7]?
Answer: Its value is 2.0 fold and 2 fold.

Question: What about the “increase in ECF-TMZ Cmax after cediranib administration” value [1, 7] of the same compound?
Answer: The value was 1.4 fold.

Question: What about the Cmax ([1]; raw data, pre-cediranib, TMZ 50 mg/kg oral, tumor ECF, individual animal) of the same compound?
Answer: Its Cmax is 510 ng/mL and 540 ng/mL and 380 ng/mL and 400 ng/mL and 470 ng/mL and 100 ng/mL.

Question: For `CO[C@@H]1[C@H](OC(=O)NC(=O)CCl)CC[C@]2(CO2)[C@H]1[C@@]1(C)O[C@@H]1CC=C(C)C` [TNP-470], which “reduction of TMZ in tumor concentrations” value [2] is on record?
Answer: Its value is 50%.

Question: Which “average vessel size (ΔR2*/ΔR2)^3/2 in treated tumor” value ([3]; D12) does the source give for `COc1cc2c(Oc3ccc4[nH]c(C)cc4c3F)ncnc2cc1OCCCN1CCCC1` [cediranib] here?
Answer: The value was “lower compared to the contralateral ROI”.

Question: And the “effect on vessel size in treated tumor” value ([3]; D21)?
Answer: Its value is “not apparent”.

Question: What about the “progression-free survival (PFS)” value ([4]; cediranib monotherapy, recurrent GBM patients) of the same compound?
Answer: Its value is “increased progression-free survival”.

Question: What about the “duration of tumor vessel normalization” value ([4]; once daily cediranib, patients with recurrent GBM, starting as early as one day after the treatment) of the same compound?
Answer: The value was “at least 28 days”.
